Experiment [1] concerns Plasmodium falciparum. Nature of the experiment: In vitro antimalarial activity against Plasmodium falciparum K1 by [3H]hypoxanthine uptake. It is filed as functional, organism-based.
Experiment [2] deals with Plasmodium falciparum. Nature of the experiment: In vitro antimalarial activity against Plasmodium falciparum HB3 by [3H]hypoxanthine uptake. The format is functional, organism-based.
For the next experiment, the system named is HL-60. Nature of the experiment: Inhibitory concentration against HL60 cells. It is filed as functional, cell-based. To be noted: Homo sapiens. A digest of the protocol: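 HL60 (2.5 × 10⁴/well) or Jurkat (1 × 10⁵/well) in RPMI-1640 with 10% FBS and 1% L-glutamine, 5% CO2, 37 °C. Exposed to 10⁻¹⁰–10⁻⁴ M for 72 h, final DMSO below 0.5% v/v. [3H]-thymidine (0.5 μCi) added for the final 24 h. Incorporation counted by β-scintillation.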

In another experiment the test system is Jurkat. Nature of the experiment: Inhibitory concentration against Jurkat cells. The format is functional, cell-based. To be noted: Homo sapiens. A digest of the protocol: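 Jurkat cells were grown in RPMI-1640 with 10% v/v FBS and 1% v/v L-glutamine at 37 °C under humidified 5% CO2, kept below 1 × 10⁶ cells/mL, with viability above 95%. Cells were plated at 1 × 10⁵/well and exposed to 10⁻¹⁰–10⁻⁴ M drug for 72 h, with final DMSO below 0.5% v/v. [³H]-thymidine (0.5 μCi/well) was added at 48 h for the final 24 h, and incorporation was read by β-scintillation counting.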

The values below come from ChEMBL document CHEMBL1149086, “Antimalarial and antitumor evaluation of novel C-10 non-acetal dimers of 10beta-(2-hydroxyethyl)deoxoartemisinin” (J Med Chem, 2004).

As a reminder, the IC50 is the midpoint of a concentration-inhibition curve.

Molecules are shown by their SMILES.

As to `COP(=O)(OC)OCC[C@H]1O[C@@H]2O[C@]3(C)CC[C@H]4[C@H](C)CC[C@@H]([C@H]1C)[C@@]24OO3`, the IC50 with Plasmodium falciparum [1] stood at 2.2 nM.

In the case of `C[C@H]1[C@@H](CCOC(=O)c2ccc(C(=O)OCC[C@H]3O[C@@H]4O[C@]5(C)CC[C@H]6[C@H](C)CC[C@@H]([C@H]3C)[C@@]46OO5)cc2)O[C@@H]2O[C@]3(C)CC[C@H]4[C@H](C)CC[C@@H]1[C@@]24OO3`, the IC50 with Plasmodium falciparum [1] amounted to 4.6 nM.

As for `C[C@H]1[C@@H](CCOCc2ccc(COCC[C@H]3O[C@@H]4O[C@]5(C)CC[C@H]6[C@H](C)CC[C@@H]([C@H]3C)[C@@]46OO5)cc2)O[C@@H]2O[C@]3(C)CC[C@H]4[C@H](C)CC[C@@H]1[C@@]24OO3`, in the experiment on Plasmodium falciparum [1], the IC50 is 2.4 nM.

Take `C[C@H]1[C@@H](CCOC(=O)c2cccc(C(=O)OCC[C@H]3O[C@@H]4O[C@]5(C)CC[C@H]6[C@H](C)CC[C@@H]([C@H]3C)[C@@]46OO5)c2)O[C@@H]2O[C@]3(C)CC[C@H]4[C@H](C)CC[C@@H]1[C@@]24OO3`: in the experiment with Plasmodium falciparum [1], the IC50 turned out to be 42.2 nM.

With `C[C@H]1[C@@H](CCOP(=O)(Oc2ccccc2)Oc2ccccc2)O[C@@H]2O[C@]3(C)CC[C@H]4[C@H](C)CC[C@@H]1[C@@]24OO3`, the IC50 in the experiment with Plasmodium falciparum [1] is 3.1 nM.

With `C[C@H]1[C@@H](CCOC(=O)c2ccccc2C(=O)OCC[C@H]2O[C@@H]3O[C@]4(C)CC[C@H]5[C@H](C)CC[C@@H]([C@H]2C)[C@@]35OO4)O[C@@H]2O[C@]3(C)CC[C@H]4[C@H](C)CC[C@@H]1[C@@]24OO3`, the IC50 turned out to be 1.6 nM in the experiment on Plasmodium falciparum [2] and 2.6 nM with Plasmodium falciparum [1].

`C[C@H]1[C@@H](CCOCc2ccccc2COCC[C@H]2O[C@@H]3O[C@]4(C)CC[C@H]5[C@H](C)CC[C@@H]([C@H]2C)[C@@]35OO4)O[C@@H]2O[C@]3(C)CC[C@H]4[C@H](C)CC[C@@H]1[C@@]24OO3`: the results for the IC50 in the experiment with Plasmodium falciparum [2] and in the experiment with Plasmodium falciparum [1] were 1.3 nM and 2.9 nM, respectively.

As to `C[C@H]1[C@@H](CCOCc2cccc(COCC[C@H]3O[C@@H]4O[C@]5(C)CC[C@H]6[C@H](C)CC[C@@H]([C@H]3C)[C@@]46OO5)c2)O[C@@H]2OC3(C)CC[C@H]4[C@H](C)CC[C@@H]1[C@@]24OO3` (single isomer, unassigned), the IC50 in the experiment with Plasmodium falciparum [2] was 2.1 nM; in the experiment with Plasmodium falciparum [1], 2.7 nM.

For the compound `C[C@H]1[C@@H](CCOC(=O)CCCC(=O)OCC[C@H]2O[C@@H]3OC4(C)CC[C@H]5[C@H](C)CC[C@@H]([C@H]2C)[C@@]35OO4)O[C@@H]2OC3(C)CC[C@H]4[C@H](C)CC[C@@H]1[C@@]24OO3` (single isomer, unassigned), the IC50 was determined as 1.1 nM in the experiment on Plasmodium falciparum [2] and 2.4 nM in the experiment with Plasmodium falciparum [1].

Take `C[C@H]1[C@@H](CCOC(=O)CCC(=O)OCC[C@H]2O[C@@H]3OC4(C)CC[C@H]5[C@H](C)CC[C@@H]([C@H]2C)[C@@]35OO4)O[C@@H]2OC3(C)CC[C@H]4[C@H](C)CC[C@@H]1[C@@]24OO3` (single isomer, unassigned): the figures for the IC50 in the experiment on Plasmodium falciparum [2] and in the experiment with Plasmodium falciparum [1] were 1.4 nM and 1.8 nM, respectively.

In turn, `C[C@@H]1CC[C@H]2[C@@H](C)C(=O)O[C@@H]3O[C@@]4(C)CC[C@@H]1[C@]32OO4` [ARTEMISININ] displayed an IC50 in the experiment with Plasmodium falciparum [1] of 12.3 nM.

In the case of `CC(=O)C1C(=O)C=C(C)OC1=O` (stereo not given) [DEHYDROACETIC ACID], the IC50 is 1210 nM in the experiment on HL-60 and 101000 nM with Jurkat.

For `COc1cccc2c1C(=O)c1c(O)c3c(c(O)c1C2=O)C[C@@](O)(C(=O)CO)C[C@@H]3O[C@H]1C[C@H](N)[C@H](O)[C@H](C)O1` [DOXORUBICIN], the IC50 in the experiment with HL-60 was found to be 510 nM; with Jurkat, 1700 nM.
